Calls of active or inactive are those of the source. The rule behind the calls is not given here.
Tests used:
[1] = tested on: MDA-MB-231; experiment: Antiproliferative activity against human estrogen receptor deficient MDA-MB-231 cells after 48 hrs by MTT assay; type: functional, cell-based; details: MDA-MB-231, 48 h
In short: (§1)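 MTT reduction: 1 × 10⁴ cells/well seeded in DMEM with 10% FBS, incubated 24 h at 37 °C in CO₂. Compounds diluted in culture medium and applied for 48 h. MTT (5 mg/mL stock) added for 4 h, formazan dissolved in DMSO, absorbance read at 540 nm. IC50 taken from growth inhibition. Vehicle control 0.001% DMSO.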

[2] = tested on: MCF7; experiment: Antiproliferative activity against human MCF7 cells expressing estrogen receptor after 48 hrs by MTT assay; type: functional, cell-based; details: MCF7, 48 h; in short: as §1
[3] = target: T1, Prostaglandin G/H synthase 2 (Homo sapiens, UniProt P35354)
T1 sequence (P35354 whole entry): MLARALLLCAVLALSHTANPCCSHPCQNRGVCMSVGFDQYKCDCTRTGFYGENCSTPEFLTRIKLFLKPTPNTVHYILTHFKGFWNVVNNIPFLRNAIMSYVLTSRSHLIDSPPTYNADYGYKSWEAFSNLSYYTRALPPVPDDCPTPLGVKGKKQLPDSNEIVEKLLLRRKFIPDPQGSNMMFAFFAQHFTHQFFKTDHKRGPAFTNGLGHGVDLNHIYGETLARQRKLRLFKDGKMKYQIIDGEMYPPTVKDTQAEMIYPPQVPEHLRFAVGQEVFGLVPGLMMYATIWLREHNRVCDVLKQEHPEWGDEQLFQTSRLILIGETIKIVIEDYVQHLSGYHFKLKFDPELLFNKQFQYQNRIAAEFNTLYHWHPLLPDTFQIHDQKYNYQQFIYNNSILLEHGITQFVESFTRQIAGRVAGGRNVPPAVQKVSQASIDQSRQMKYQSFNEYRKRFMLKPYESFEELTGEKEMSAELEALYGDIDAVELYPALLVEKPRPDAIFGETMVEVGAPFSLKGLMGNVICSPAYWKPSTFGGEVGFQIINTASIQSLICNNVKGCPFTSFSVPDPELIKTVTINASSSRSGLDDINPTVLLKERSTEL

[4] = tested on: MCF7; experiment: Induction of apoptosis in human MCF7 cells assessed as DNA fragmentation at 10 uM after 24 hrs by ELISA; type: functional, cell-based
In short: (§2)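 BrdU-labelled cells incubated with compound for 24 h. Cells lysed 30 min at rt and spun at 250g for 10 min. Supernatant captured on adsorbed anti-DNA antibody, fixed by microwave 5 min, then probed 90 min with peroxidase anti-BrdU; OD read at 370 nm. Kit positive and negative controls used. Duplicates from two independent experiments.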

[5] = tested on: Vero; experiment: Cytotoxicity against african green monkey Vero cells after 48 hrs by MTT assay; type: cell-based; details: chlorocebus sabaeus
[6] = tested on: MCF7; experiment: Induction of apoptosis in human MCF7 cells assessed as caspase induction at 20 uM after 24 hrs by fluorescence assay; type: functional, cell-based
In short: (§3)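 Caspase kit covering caspases 2, 3, 6, 7, 8, 9 and 10. MCF-7 cells serum-deprived 4 h, then treated with compound for 24 h at various concentrations. DEVD-rhodamine-110 substrate added; released rhodamine-110 fluorescence read at 560 nm. Camptothecin-treated U937 cells served as positive control. Duplicates from two independent experiments.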

[7] = tested on: MCF7; experiment: Induction of apoptosis in human MCF7 cells assessed as DNA fragmentation at 20 uM after 24 hrs by ELISA; type: functional, cell-based; in short: as §2
[8] = tested on: MDA-MB-231; experiment: Induction of apoptosis in human MDA-MB-231 cells assessed as caspase induction at 20 uM after 24 hrs by fluorescence assay; type: functional, cell-based
[9] = target: T2, Estrogen receptor (Homo sapiens) (UniProt P03372); experiment: Transactivation of ERalpha expressed in african green monkey COS7 cells at 5 uM after 24 hrs by luciferase reporter gene assay; type: cell-based; details: COS-7
T2 sequence (whole entry): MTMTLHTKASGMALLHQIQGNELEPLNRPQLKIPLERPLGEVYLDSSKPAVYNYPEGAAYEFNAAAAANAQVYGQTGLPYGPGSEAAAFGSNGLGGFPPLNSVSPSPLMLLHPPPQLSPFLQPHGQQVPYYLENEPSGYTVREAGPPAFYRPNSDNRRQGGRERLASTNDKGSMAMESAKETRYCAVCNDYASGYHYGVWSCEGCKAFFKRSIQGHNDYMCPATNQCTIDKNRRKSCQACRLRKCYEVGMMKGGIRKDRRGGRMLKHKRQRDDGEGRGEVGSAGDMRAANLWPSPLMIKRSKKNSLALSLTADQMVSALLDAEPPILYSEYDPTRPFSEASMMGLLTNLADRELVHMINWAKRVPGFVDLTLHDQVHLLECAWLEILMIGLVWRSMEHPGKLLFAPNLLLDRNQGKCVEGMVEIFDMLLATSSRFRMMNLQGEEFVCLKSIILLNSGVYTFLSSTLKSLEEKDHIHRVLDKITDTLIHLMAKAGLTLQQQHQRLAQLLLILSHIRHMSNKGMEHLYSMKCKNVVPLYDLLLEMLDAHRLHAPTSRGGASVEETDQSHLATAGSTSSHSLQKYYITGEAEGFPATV
In short: (§4)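 Cos-7 cells, 40,000 per well, seeded 24 h before co-transfection with 200 ng pGL3-Gal4Tk-Luc reporter plus ERα or ERβ expression plasmid and pRL-CMV. Compounds given, then cells harvested 24 h post-transfection for dual-luciferase assay. Firefly signal normalised to Renilla and GFP, expressed as fold over VP-16 control. Mean ± SD of three independent experiments.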

[10] = Cytotoxicity against osteoblasts after 48 hrs by MTT assay; type: cell-based; details: osteoblast
[11] = tested on: MDA-MB-231; experiment: Induction of apoptosis in human MDA-MB-231 cells assessed as morphological changes at 10 uM after 18 hrs using Hoechst 33342 staining by fluorescent microscopy; type: functional, cell-based
In short: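 10,000 cells seeded on 18-mm coverslips and grown 24 h. Medium replaced, then cells treated with 10 µM compound for 18 h. Stained with Hoechst 33342 0.5 µg/ml in 4% paraformaldehyde for 30 min at 37 °C. Random fields imaged by fluorescence microscopy; viable versus apoptotic cells judged qualitatively by fluorescence and nuclear fragmentation.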

[12] = target: Estrogen receptor beta (Homo sapiens) (UniProt Q92731); experiment: Transactivation of ERbeta expressed in african green monkey COS7 cells at 5 uM after 24 hrs by luciferase reporter gene assay; type: cell-based; details: COS-7; in short: as §4
[13] = tested on: MDA-MB-231; experiment: Induction of apoptosis in human MDA-MB-231 cells assessed as caspase induction at 40 uM after 24 hrs by fluorescence assay; type: functional, cell-based
[14] = tested on: MDA-MB-231; experiment: Induction of apoptosis in human MDA-MB-231 cells assessed as DNA fragmentation at 20 uM after 24 hrs by ELISA; type: functional, cell-based; in short: as §2
[15] = tested on: MCF7; experiment: Induction of apoptosis in human MCF7 cells assessed as caspase induction at 40 uM after 24 hrs by fluorescence assay; type: functional, cell-based; in short: as §3
[16] = tested on: MDA-MB-231; experiment: Induction of apoptosis in human MDA-MB-231 cells assessed as DNA fragmentation at 10 uM after 24 hrs by ELISA; type: functional, cell-based; in short: as §2

Chain of Estrogen receptor beta (Homo sapiens) (Q92731 whole entry): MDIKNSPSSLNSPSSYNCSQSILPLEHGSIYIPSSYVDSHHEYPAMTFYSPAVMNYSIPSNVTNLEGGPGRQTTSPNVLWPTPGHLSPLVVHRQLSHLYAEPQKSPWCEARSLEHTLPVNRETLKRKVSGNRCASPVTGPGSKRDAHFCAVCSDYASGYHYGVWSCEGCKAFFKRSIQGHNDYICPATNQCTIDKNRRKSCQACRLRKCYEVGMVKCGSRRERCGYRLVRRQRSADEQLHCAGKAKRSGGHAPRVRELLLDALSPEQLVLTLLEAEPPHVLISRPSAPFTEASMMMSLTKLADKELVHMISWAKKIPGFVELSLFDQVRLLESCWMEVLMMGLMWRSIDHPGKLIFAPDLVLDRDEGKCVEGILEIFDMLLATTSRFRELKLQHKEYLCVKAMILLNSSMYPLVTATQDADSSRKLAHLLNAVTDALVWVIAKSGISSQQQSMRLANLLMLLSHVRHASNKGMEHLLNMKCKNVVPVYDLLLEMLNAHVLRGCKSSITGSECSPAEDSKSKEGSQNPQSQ

IC50 [1] [µM]	IC50 [2] [µM]	SMILES	Activity [5]	Activity [10]	also measured
> 100	38	O=c1oc(-c2ccccc2)cc(-c2ccc(O)cc2)c1-c1ccccc1			
> 100	26	O=c1oc(-c2ccc(O)cc2)cc(-c2ccccc2)c1-c1ccc(O)cc1			
27	24	O=c1oc(-c2ccccc2)cc(-c2ccc(O)cc2)c1-c1ccc(O)cc1	Non-toxic	Non-toxic	Activity [4]: Active; Activity [6]: Active; Activity [7]: Active; Activity [8]: inactive; Activity [9]: inactive; Activity [11]: Active; Activity [12]: inactive; Activity [13]: inactive; Activity [14]: Active
> 100	> 50	O=c1oc(-c2ccccc2)cc(-c2ccccc2)c1-c1ccc(OCCN2CCCCC2)cc1			
38	25	O=c1oc(-c2ccccc2)cc(-c2ccccc2)c1-c1ccc(O)cc1	Non-toxic	Non-toxic	Activity [15]: Active; Activity [4]: inactive; Activity [7]: inactive; Activity [9]: inactive; Activity [11]: Active; Activity [12]: inactive
9	14	O=c1oc(-c2ccccc2)cc(-c2ccc(OCCN3CCCC3)cc2)c1-c1ccccc1	Toxic	Toxic	
11	26	O=c1oc(-c2ccccc2)cc(-c2ccc(OCCN3CCCCC3)cc2)c1-c1ccccc1	Toxic	Toxic	
34	25	O=c1oc(-c2ccc(OCCN3CCCC3)cc2)cc(-c2ccccc2)c1-c1ccccc1	Toxic	Toxic	
26	14	O=c1oc(-c2ccc(O)cc2)cc(-c2ccc(O)cc2)c1-c1ccccc1	Non-toxic	Non-toxic	Activity [6]: Active; Activity [16]: Active; Activity [7]: Active; Activity [8]: inactive; Activity [9]: inactive; Activity [11]: Active; Activity [12]: inactive; Activity [13]: inactive; Activity [14]: Active

Continued, molecule first:

SMILES	IC50 [1] [µM]	IC50 [2] [µM]	Activity [5]	Activity [10]	also measured
COc1ccc(-c2cc(-c3ccccc3)c(-c3ccc(S(C)(=O)=O)cc3)c(=O)o2)cc1					IC50 [3]: 0.02 µM
COc1ccc(-c2cc(-c3ccccc3)oc(=O)c2-c2ccc(O)cc2)cc1	> 100	> 50			
O=c1oc(-c2ccc(O)cc2)cc(-c2ccccc2)c1-c1ccccc1	13	21	Toxic	Toxic	
COc1ccc(-c2cc(-c3ccccc3)c(-c3ccc(O)cc3)c(=O)o2)cc1	17	14	Non-toxic	Non-toxic	Activity [4]: inactive; Activity [6]: Active; Activity [7]: inactive; Activity [8]: inactive; Activity [9]: inactive; Activity [11]: Active; Activity [12]: inactive; Activity [13]: inactive
O=c1oc(-c2ccc(OCCN3CCCCC3)cc2)cc(-c2ccccc2)c1-c1ccccc1	> 100	24			
COc1ccc(-c2cc(-c3ccccc3)oc(=O)c2-c2ccc(OCCN3CCCCC3)cc2)cc1	12	16	Toxic	Toxic	
CC/C(=C(\c1ccccc1)c1ccc(OCCN(C)C)cc1)c1ccccc1 [TAMOXIFEN]	20	10			
O=c1oc(-c2ccccc2)cc(-c2ccccc2)c1-c1ccc(OCCN2CCCC2)cc1	> 100	23			

From ChEMBL document CHEMBL1137766, “Synthesis and biological evaluation of 3,4,6-triaryl-2-pyranones as a potential new class of anti-breast cancer agents” (Bioorg Med Chem, 2009)
